Test results taken from PubChem BioAssay AID623967 (Broad Institute, 2012).
Values joined by “and” are separate entries in the source; they are usually repeats but may differ in a detail not shown here. Identical values can stand only once. Active and inactive are the calls of the source.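 The calls were made as follows: active = compounds whose fitted dose for half their peak growth loss is at most twice the top usable dose; inconclusive = flat curve with moderate growth loss, or a poor fit; inactive = the rest.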

What was measured:
[1] = antifungal activity against fermenting C. glabrata – glucose medium, OD600, powder samples, set 3, dose response (AID 623967); details: Candida glabrata growth in glucose medium, OD600, 48 h; at 3 µM (top of the series)
How it was run: (§1)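 System – Candida glabrata yeast cells, whole-organism growth assay · Technique – optical density at 600 nm · Incubation – 48 h growth exposure at 30 °C, static, humidified · Compound dosing – pin-transferred compounds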

[2] = system: Candida glabrata growth in glucose medium, OD600, 48 h; assay: as above
How it was run: as §1

| SMILES | activity change, negative = inhibition [1] | AC50 [2] [nM] |
| --- | --- | --- |
| CCOC(=O)N1C(=O)C2(CCCCC2)N(c2cccc(C)c2)C1=S | -8.41% (inactive) | – |
| CCOC(=O)N1C(=O)C2(CCCCC2)N(c2ccc(C#N)cc2)C1=S | -6.49% (inactive) | – |
| CCOC(=O)N1C(=O)C2(CCCCC2)N(c2ccc(C)cc2)C1=S | -11.3% (inactive) and -13.1% (inactive) | – |
| CCOC(=O)N1C(=O)C2(CCCCC2)N(c2ccccc2)C1=S | -11.4% (inactive) | – |
| CC1/C=C/C=C\C=C\C=C\C=C\C=C\C=C\C(O[C@H]2OC(C)C(O)C(N)C2O)CC2OC(O)(CC(O)CC(O)C(O)CCC(O)CC(O)CC(=O)OC(C)C(C)C1O)CC(O)C2C(=O)O (stereo partly drawn) | – | 1220 |
| CCOC(=O)N1C(=O)C2(CCCCC2)N(c2ccc(Cl)cc2)C1=S | -9.79% (inactive) | – |
| C/C=C/[C@@H]1[C@H]2C[C@@H](C)CC[C@@H]2C(C)=C[C@H]1C(=O)c1c(O)c(-c2ccc(O)cc2)c[nH]c1=O | -1.31% (inactive) | – |
| CCOC(=O)N1C(=O)C2(CCCCC2)N(c2ccc(F)cc2)C1=S | -12.7% (inactive) | – |
